Assay results: ChEMBL document CHEMBL4831496, “Noncovalent EGFR T790M/L858R inhibitors based on diphenylpyrimidine scaffold: Design, synthesis, and bioactivity evaluation for the treatment of NSCLC” (Eur J Med Chem, 2021)
The source made the active and inactive calls. The rule behind the calls is not given here.

Experiments:
NCI-H1975 [1] = assay: Induction of apoptosis in human NCI-H1975 cells assessed as late apoptotic cells at 0.125 uM incubated for 48 hrs by AnnexinV/FITC and propidium iodide staining based flow cytometry analysis (reference value: 0.73%); assay type: functional
[2] = MRT (0 to infinity) in Sprague-Dawley rat at 25 mg/kg, iv by LC-MS/MS analysis; assay type: ADME, organism-based; settings: in vivo
Summary of the method: (§1)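 Male Sprague-Dawley rats (200 ± 20 g), acclimatised 1 week at 25 ± 2 °C, 50-60% RH; six rats given 25 mg/kg by tail vein. Retro-orbital blood into heparin at 10, 20, 40 min and 1, 2, 3, 4, 6, 8, 12, 24 h. Plasma ethyl acetate-extracted and quantified by LC-MS/MS, transition m/z 485.3/452.3.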

NCI-H1975 [3] = assay: Induction of morphological changes in human NCI-H1975 cells assessed as chromatin shrinkage and gathering to nuclear membrane at 0.5 to 2 uM incubated for 48 hrs by DAPI staining based fluorescence microscopic analysis; assay type: functional, cell-based; settings: dose 0.5-2 µM
Summary of the method: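 H1975 cells seeded at about 2 × 10⁵/well for 12 h, then treated. Cells fixed in 10% formaldehyde for 10 min, stained with DAPI for 10 min at room temperature and examined by fluorescence microscopy. Cell shape was also viewed under natural light.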

NCI-H1975 [4] = assay: Induction of cell cycle arrest in human NCI-H1975 cells assessed as accumulation of cells at S phase at 0.5 uM incubated for 48 hrs by propidium iodide staining based flow cytometry analysis (reference value: 11.72%); assay type: functional
NCI-H1975 [5] = assay: Induction of cell cycle arrest in human NCI-H1975 cells assessed as accumulation of cells at G0/G1 phase at 2 uM incubated for 48 hrs by propidium iodide staining based flow cytometry analysis (reference value: 58.05%); assay type: functional
[6] = AUC (0 to infinity) in Sprague-Dawley rat at 25 mg/kg, iv by LC-MS/MS analysis; assay type: ADME, organism-based; set-up: route intravenous, time infinity, dose 25 mg/kg; settings: in vivo; summary of the method: as §1
NCI-H1975 [7] = assay: Induction of cell cycle arrest in human NCI-H1975 cells assessed as accumulation of cells at S phase at 2 uM incubated for 48 hrs by propidium iodide staining based flow cytometry analysis (reference value: 11.72%); assay type: functional
NCI-H1975 [8] = assay: Induction of apoptosis in human NCI-H1975 cells assessed as late apoptotic cells at 0.5 uM incubated for 48 hrs by AnnexinV/FITC and propidium iodide staining based flow cytometry analysis (reference value: 0.73%); assay type: functional
NCI-H1975 [9] = assay: Induction of apoptosis in human NCI-H1975 cells assessed as late apoptotic cells at 2 uM incubated for 48 hrs by AnnexinV/FITC and propidium iodide staining based flow cytometry analysis (reference value: 0.73%); assay type: functional
[10] = target: Epidermal growth factor receptor (Homo sapiens, UniProt P00533, L858R/T790M); assay: Inhibition of EGFR L858R/T790M double mutant (unknown origin) measured after 60 mins by ADP-Glo kinase based luminescence assay
L02 = assay: Antiproliferative activity against human L02 cells assessed as reduction in cell viability incubated for 72 hrs by CCK8 assay; assay type: cell-based; settings: L02, 72 h
NCI-H1975 [11] = assay: Induction of apoptosis in human NCI-H1975 cells assessed as necrotic cells at 2 uM incubated for 48 hrs by AnnexinV/FITC and propidium iodide staining based flow cytometry analysis (reference value: 2.99%); assay type: functional
NCI-H23 = assay: Antiproliferative activity against human NCI-H23 cells harboring KRAS mutant assessed as reduction in cell viability incubated for 72 hrs by CCK8 assay; assay type: functional, cell-based; settings: NCI-H23, 72 h
Summary of the method: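 Cells kept as monolayers at 37 °C, 5% CO2, seeded 3000-4000/well for 12 h, then exposed to compounds for 72 h. CCK-8 added for 1-2 h at 37 °C, absorbance read at 450 nm. Each dose run in triplicate, experiment repeated at least three times. IC50 taken from dose-response curves.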

NCI-H1975 [12] = assay: Induction of apoptosis in human NCI-H1975 cells assessed as early apoptotic cells at 2 uM incubated for 48 hrs by AnnexinV/FITC and propidium iodide staining based flow cytometry analysis (reference value: 1.39%); assay type: functional

Chain of Epidermal growth factor receptor (P00533 25-1210 T790M/L858R limits assumed): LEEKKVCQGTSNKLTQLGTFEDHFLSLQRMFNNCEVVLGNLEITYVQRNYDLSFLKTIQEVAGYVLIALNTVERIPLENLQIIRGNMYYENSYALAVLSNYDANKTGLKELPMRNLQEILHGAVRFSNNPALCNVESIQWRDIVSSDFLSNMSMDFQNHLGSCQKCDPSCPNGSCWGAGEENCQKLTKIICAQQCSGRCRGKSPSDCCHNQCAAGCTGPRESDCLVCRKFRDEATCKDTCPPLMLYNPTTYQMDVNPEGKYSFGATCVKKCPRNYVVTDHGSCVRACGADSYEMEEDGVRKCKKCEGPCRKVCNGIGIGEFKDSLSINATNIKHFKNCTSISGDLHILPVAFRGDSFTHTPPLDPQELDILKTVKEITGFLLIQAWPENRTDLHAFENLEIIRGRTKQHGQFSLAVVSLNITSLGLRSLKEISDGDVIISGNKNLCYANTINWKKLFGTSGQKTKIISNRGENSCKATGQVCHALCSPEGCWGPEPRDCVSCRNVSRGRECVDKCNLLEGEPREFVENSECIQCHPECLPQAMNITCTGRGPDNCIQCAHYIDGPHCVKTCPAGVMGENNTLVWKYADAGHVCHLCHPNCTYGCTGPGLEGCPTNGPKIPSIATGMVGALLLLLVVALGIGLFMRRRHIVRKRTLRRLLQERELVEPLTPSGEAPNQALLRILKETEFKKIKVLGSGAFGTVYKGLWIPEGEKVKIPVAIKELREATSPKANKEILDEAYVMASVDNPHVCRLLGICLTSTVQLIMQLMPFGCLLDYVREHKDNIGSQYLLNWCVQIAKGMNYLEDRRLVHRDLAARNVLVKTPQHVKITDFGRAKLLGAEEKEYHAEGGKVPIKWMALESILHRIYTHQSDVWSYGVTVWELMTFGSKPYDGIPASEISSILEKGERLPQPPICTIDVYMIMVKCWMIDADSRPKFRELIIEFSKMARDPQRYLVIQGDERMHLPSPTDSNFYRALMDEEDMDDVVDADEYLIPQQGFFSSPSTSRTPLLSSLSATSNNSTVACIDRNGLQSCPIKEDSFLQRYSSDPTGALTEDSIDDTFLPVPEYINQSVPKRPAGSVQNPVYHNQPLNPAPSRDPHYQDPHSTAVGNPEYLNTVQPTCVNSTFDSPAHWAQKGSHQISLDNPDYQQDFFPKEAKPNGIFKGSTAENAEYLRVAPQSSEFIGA

MRT inf [2]: 13.1 h
AUC(0-inf) [6]: 45200 ng·h/mL
IC50 [10]: 1.1 nM
IC50 (NCI-H23): 625 nM
SMILES: O=C(NO)c1ccccc1Nc1nc(Nc2ccc(OCCN3CCOCC3)cc2)ncc1Cl
Activity (NCI-H1975 [1]): 0.31%
Activity (NCI-H1975 [3]): Active
Activity (NCI-H1975 [4]): 9.86%
Activity (NCI-H1975 [5]): 57.28%
Activity (NCI-H1975 [7]): 10.83%
Activity (NCI-H1975 [8]): 0.56%
Activity (NCI-H1975 [9]): 0.67%
IC50 (L02): 3050 nM
Activity (NCI-H1975 [11]): 0.14%
Activity (NCI-H1975 [12]): 90.55%
